# Measurements: ChEMBL document CHEMBL4376888, “Discovery of Potent, Selective, and Direct Acid Sphingomyelinase Inhibitors with Antidepressant Activity” (J Med Chem, 2020)
# Active and inactive are the calls of the source. No cut-off for these calls is given here.
# Assays:
# [1] = target: T1, Sphingomyelin phosphodiesterase (Homo sapiens, UniProt P17405); test: Inhibition of human Huh7 cell derived acid sphingomyelinase using NBD-sphingomyelin as substrate after 30 mins by fluorescence based assay
# T1 sequence (P17405 whole entry): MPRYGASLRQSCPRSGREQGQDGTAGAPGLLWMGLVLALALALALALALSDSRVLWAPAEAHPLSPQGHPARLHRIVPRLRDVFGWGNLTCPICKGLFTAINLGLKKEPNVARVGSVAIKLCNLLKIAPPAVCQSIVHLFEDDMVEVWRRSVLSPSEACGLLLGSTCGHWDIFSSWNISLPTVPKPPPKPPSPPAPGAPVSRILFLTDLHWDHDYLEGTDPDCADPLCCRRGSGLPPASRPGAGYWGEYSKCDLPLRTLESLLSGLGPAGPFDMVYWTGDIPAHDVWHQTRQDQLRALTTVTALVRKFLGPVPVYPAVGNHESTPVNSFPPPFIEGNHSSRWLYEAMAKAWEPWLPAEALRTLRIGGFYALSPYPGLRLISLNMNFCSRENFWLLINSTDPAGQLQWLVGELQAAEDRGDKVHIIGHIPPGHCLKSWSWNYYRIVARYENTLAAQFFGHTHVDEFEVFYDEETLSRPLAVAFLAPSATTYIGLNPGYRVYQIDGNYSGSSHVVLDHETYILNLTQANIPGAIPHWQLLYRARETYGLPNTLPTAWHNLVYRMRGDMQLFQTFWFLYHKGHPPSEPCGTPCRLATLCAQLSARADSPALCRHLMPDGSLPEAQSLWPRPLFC
# Method in brief: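 Cultured cells were lysed in 25 mM Tris-HCl pH 7.4, 5 mM EDTA, sonicated and cleared at 300 g. 400 μg protein incubated with NBD-sphingomyelin in 100 mM sodium acetate pH 4.7, 1% Triton X-100, 40 mM CaCl2, 100 μM ZnCl2. Inhibitors added in DMSO, 37 °C, 30 min. Stopped with chloroform/methanol 2:1; NBD-ceramide fluorescence after TLC.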
# [2] = target: T1, Sphingomyelin phosphodiesterase; test: Inhibition of acid sphingomyelinase (unknown origin)
# [3] = test system: NIH3T3; test: Cytotoxicity against mouse NIH/3T3 cells assessed as reduction in cell viability after 24 hrs by MTT assay; assay type: cell-based; settings: mouse, nih3t3, 24 h
# Method in brief: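 NIH3T3 cells in DMEM with 10 % FBS at 37 °C, 5 % CO₂, grown overnight, then inhibitor added for 24 h; viability read by MTT.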
# [4] = test system: Rattus norvegicus; test: Antidepressant activity in Sprague-Dawley rat model of reserpine-induced depression assessed as reduction in total time spent in center at 12 mg/kg, ip administered twice daily for 2 weeks measured for 5 mins by open field test; assay type: functional, organism-based
# Method in brief: (§1)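 Female SD rats (6-8 weeks, 200 g) given reserpine 4 mg/Kg ip daily to induce depression; test agent in 5 % DMSO, 2 % Tween 80, 5 % glucose, ip twice a day for two weeks. Each rat placed in the central square of a 100 cm × 100 cm box (25 squares, walls ~42 cm); centre time, grid crossings, rearing and grooming recorded over 5 min, 7:30–12:00; n = 8.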
# [5] = test system: Rattus norvegicus; test: Antidepressant activity in Sprague-Dawley rat model of reserpine-induced depression assessed as increase in time passing the grid at 12 mg/kg, ip administered twice daily for 2 weeks measured for 5 mins by open field test; assay type: functional, organism-based; method in brief: as §1
# [6] = test system: Rattus norvegicus; test: Antidepressant activity in Sprague-Dawley rat model of reserpine-induced depression assessed as increase in frequency of upright at 12 mg/kg, ip administered twice daily for 2 weeks measured for 5 mins by open field test; assay type: functional, organism-based; method in brief: as §1
# [7] = test system: Rattus norvegicus; test: Antidepressant activity in Sprague-Dawley rat model of reserpine-induced depression assessed as increase in grooming frequency at 12 mg/kg, ip administered twice daily for 2 weeks measured for 5 mins by open field test; assay type: functional, organism-based; method in brief: as §1
# [8] = test system: Rattus norvegicus; test: Reversal of reserpine-induced inhibition of neurogenesis in Sprague-Dawley rat hippocampus at 12 mg/kg, ip administered twice daily for 2 weeks by EDU-incorporation assay; assay type: functional, organism-based
# Method in brief: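 Reserpine-depressed female SD rats (4 mg/Kg ip daily; drug ip twice daily for two weeks) injected with EdU 8 mg/kg twice in 1 day, killed 96 h later. Frozen brain sections washed with glycine and PBS, Click-iT stained 30 min, Hoechst 33342 30 min; hippocampal proliferation scored by fluorescence microscopy; n = 5.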
# [9] = target: T2, Sphingomyelin phosphodiesterase 2 (Homo sapiens) (UniProt O60906); test: Inhibition of neutral sphingomyelinase (unknown origin) at 100 uM using NBD-sphingomyelin as substrate after 30 mins by fluorescence based assay
# T2 sequence (whole entry): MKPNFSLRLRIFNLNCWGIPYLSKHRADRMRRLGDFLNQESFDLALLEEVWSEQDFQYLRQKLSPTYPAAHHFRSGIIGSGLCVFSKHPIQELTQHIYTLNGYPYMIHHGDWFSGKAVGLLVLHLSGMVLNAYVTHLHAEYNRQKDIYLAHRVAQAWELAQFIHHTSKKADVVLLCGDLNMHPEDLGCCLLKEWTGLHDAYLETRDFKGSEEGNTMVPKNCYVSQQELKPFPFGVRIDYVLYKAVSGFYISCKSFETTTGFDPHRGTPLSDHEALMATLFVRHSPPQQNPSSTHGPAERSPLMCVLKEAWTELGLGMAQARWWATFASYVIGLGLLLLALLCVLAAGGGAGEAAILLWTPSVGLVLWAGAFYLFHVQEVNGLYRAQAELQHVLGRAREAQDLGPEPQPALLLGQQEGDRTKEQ
# Method in brief: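 Neutral sphingomyelinase assay run as the ASM cell-extract assay (NBD-sphingomyelin, 37 °C, 30 min, chloroform/methanol extraction, TLC, NBD-ceramide fluorescence). Buffer was 200 mM Tris-HCl pH 7.4 with 10 mM MgCl2 and 10 mM dithiothreitol. Tested at 100 μM.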
# [10] = Solubility of the compound in physiological saline; assay type: physicochemical; settings: buffer
# [11] = target: T1, Sphingomyelin phosphodiesterase; test: Inhibition of recombinant human acid sphingomyelinase (His62 to Pro628 residues) using NBD-sphingomyelin as substrate after 30 mins by fluorescence based assay
# Method in brief: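 Buffer 100 mM sodium acetate pH 4.7, 1% Triton X-100, 40 mM CaCl2, 100 μM ZnCl2. Inhibitors in DMSO at various concentrations, 37 °C, 30 min. NBD-ceramide fluorescence after chloroform/methanol extraction and TLC.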
IC50 [1] [µM],inhibition [9],IC50 [11] [µM],SMILES,further results
13.8,–,–,COc1ccc(-c2nc(COc3cc(C(=O)NO)ccc3OC)no2)cc1OC,–
–,–,–,CCCCCCCC(N)(P(=O)(O)O)P(=O)(O)O,IC50 [2]: 0.02 µM
–,–,–,CN(C)CCC=C1c2ccccc2CCc2ccccc21 [AMITRIPTYLINE],Activity [3]: Non-Toxic; Activity [4]: Active; Activity [5]: Active; Activity [6]: Active; Activity [7]: Active; Activity [8]: Active
–,inactive,–,COc1ccc(C(=O)NO)cc1OCc1ccc(-c2ccccc2)cc1,solubility [10]: Insoluble
> 100,–,–,O=C(NO)c1cccc(OCc2ccc(-c3noc(-c4ccc(Br)cc4)n3)cc2)c1,–
8.96,–,0.36,O=C(NO)c1cccc(OCc2ccc(-c3ccc(Cl)cc3)cc2)c1,solubility [10]: Insoluble
34.7,–,–,CCc1nc(-c2ccc(COc3cccc(C(=O)NO)c3)cc2)no1,–
–,–,–,CCCCCCCCCCCCC/C=C/[C@H](O)[C@@H](COP(=O)([O-])OCC[N+](C)(C)C)NC(=S)NC(C)(C)C,Ki [2]: 70 µM
14.1,–,–,COc1c(O)cc2oc3cc(O)c(CC=C(C)C)c(O)c3c(=O)c2c1CC=C(C)C [MANGOSTIN],–
–,inactive,–,CCCCCCc1ccc(COc2cc(C(=O)NO)ccc2OC)cc1,solubility [10]: Insoluble
> 100,–,–,O=C(NO)c1cccc(OCc2ccc(-c3noc(-c4ccccc4)n3)cc2)c1,–
> 100,–,–,COc1ccc(C(=O)NO)cc1OCc1ccc(-c2noc(-c3ccc(Br)cc3)n2)cc1,–
> 100,–,–,O=C(NO)c1cccc(OCc2ccc(-c3noc(-c4cccc(F)c4)n3)cc2)c1,–
19.6,inactive,–,O=C(NO)c1cccc(OCc2ccc(-c3ccccc3)cc2)c1,solubility [10]: Insoluble
1.73,inactive,4.25,O=C(NO)c1cccc(OCc2ccc(-c3noc(CCc4ccccc4)n3)cc2)c1,–
9.22,inactive,–,COc1ccc(C(=O)NO)cc1OCc1noc(-c2cccc(Cl)c2)n1,–
0.88,inactive,4.09,O=C(NO)c1cc(OCc2ccc(-c3ccccc3)cc2)no1,–
–,–,–,CCOc1ccc2oc(-c3cc(Br)cc4c3OCOC4)c(N)c(=O)c2c1,IC50 [2]: 3.1 µM
7.83,–,4.93,O=C(NO)c1cccc(OCc2ccc(-c3noc(Cc4ccccc4)n3)cc2)c1,–
0.36,inactive,2.2,CCCCCCCCCCOc1cc(C(=O)NO)on1,–
0.34,inactive,8.07,COc1ccc(C(=O)NO)cc1OCc1ccc(-c2ccc(Cl)cc2)cc1,solubility [10]: Insoluble
4.97,inactive,3.83,COc1ccc(C(=O)NO)cc1OCc1ccc(-c2cccnc2)cc1,–
–,inactive,–,CCCCCCc1ccc(COc2cccc(C(=O)NO)c2)cc1,solubility [10]: Insoluble
52.3,–,–,O=C(NO)c1cccc(OCc2ccc(-c3cccnc3)cc2)c1,–
21.6,inactive,–,COc1ccc(C(=O)NO)cc1OCc1noc(-c2ccc(Cl)cc2)n1,–
–,–,0.89,CCCCCCCCCCOc1cc(C(=O)NO)ccc1OC,–
